Results as given in PMC2757127 (Platelets, 2008).
Where two headings read alike, the source gives them in different places. Values belong to the compound of their own block, whether it stands above or below them.

Assays:
Format in all cases: cell-based
[1] = biological target: LPA5 (Homo sapiens, UniProt Q9H1C0); assay: LPA-elicited Ca2+ transients in RH7777 cells transiently transfected with LPA5; details: for Effect on LPA5: heterologously expressed LPA5; for Emax: relative to LPA 18:1
[2] = biological target: LPA1 (Homo sapiens, UniProt Q92633); assay: LPA-elicited Ca2+ transients in RH7777 cells stably expressing LPA1; details: for Effect on LPA1: heterologously expressed LPA1
Sequence of LPA1 (Q92633 whole entry): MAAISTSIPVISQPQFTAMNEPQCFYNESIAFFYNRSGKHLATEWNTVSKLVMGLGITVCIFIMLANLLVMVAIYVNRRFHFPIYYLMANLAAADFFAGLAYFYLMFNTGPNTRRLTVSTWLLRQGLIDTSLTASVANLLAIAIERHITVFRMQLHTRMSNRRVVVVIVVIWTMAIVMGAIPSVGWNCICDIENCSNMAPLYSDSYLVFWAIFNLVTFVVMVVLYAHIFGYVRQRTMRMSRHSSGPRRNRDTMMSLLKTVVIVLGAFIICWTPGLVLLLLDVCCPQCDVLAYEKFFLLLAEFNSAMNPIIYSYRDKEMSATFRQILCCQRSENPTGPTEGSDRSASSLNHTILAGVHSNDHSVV
Outline: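 RH7777 cells stably expressing receptor, seeded on poly-L-lysine-coated wells at 5 × 10^4 cells/well overnight. Serum-starved 6 h in modified Krebs buffer (pH 7.4), loaded with Fura-2 AM for 35 min with 2% pluronic acid. Ca2+ recorded as the ratio of 520 nm emission at 340/380 nm excitation. Albumin arm: 15 µM BSA for 5 min before LPA. Quadruplicate.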

[3] = biological target: LPA4 (Homo sapiens, UniProt Q99677); assay: LPA-elicited Ca2+ transients in CHO cells stably expressing LPA4; details: for Effect on LPA4: Table II, heterologously expressed LPA4
Sequence of LPA4 (Q99677 whole entry): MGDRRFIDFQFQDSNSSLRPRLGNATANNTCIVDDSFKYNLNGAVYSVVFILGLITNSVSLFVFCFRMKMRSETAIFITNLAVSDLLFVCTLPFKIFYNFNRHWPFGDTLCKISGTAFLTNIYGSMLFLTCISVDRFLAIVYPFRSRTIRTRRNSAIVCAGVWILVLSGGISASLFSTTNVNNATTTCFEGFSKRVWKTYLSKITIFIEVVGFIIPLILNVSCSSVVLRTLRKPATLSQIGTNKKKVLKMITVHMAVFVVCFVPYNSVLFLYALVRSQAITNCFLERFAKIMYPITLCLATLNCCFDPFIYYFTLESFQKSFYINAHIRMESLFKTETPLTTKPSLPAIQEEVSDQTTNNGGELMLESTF

[4] = biological target: T1, LPA3 (Homo sapiens, UniProt Q9UBY5); assay: LPA-elicited Ca2+ transients in RH7777 cells stably expressing LPA3; details: for Effect on LPA3: heterologously expressed LPA3
T1 sequence (Q9UBY5 1-353): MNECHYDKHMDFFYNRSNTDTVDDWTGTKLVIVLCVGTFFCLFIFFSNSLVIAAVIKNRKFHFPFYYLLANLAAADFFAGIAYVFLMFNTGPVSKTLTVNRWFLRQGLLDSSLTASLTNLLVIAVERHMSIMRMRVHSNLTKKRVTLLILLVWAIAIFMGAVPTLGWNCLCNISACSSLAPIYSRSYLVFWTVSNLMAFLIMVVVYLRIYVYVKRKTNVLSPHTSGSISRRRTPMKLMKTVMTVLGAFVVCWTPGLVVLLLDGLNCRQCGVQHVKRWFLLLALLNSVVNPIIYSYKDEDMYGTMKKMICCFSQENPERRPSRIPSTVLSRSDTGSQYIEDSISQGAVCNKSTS

[5] = biological target: LPA2 (Homo sapiens, UniProt Q9HBW0); assay: LPA-elicited Ca2+ transients in RH7777 cells stably expressing LPA2; details: for Effect on LPA2: heterologously expressed LPA2
Sequence of LPA2 (Q9HBW0 whole entry): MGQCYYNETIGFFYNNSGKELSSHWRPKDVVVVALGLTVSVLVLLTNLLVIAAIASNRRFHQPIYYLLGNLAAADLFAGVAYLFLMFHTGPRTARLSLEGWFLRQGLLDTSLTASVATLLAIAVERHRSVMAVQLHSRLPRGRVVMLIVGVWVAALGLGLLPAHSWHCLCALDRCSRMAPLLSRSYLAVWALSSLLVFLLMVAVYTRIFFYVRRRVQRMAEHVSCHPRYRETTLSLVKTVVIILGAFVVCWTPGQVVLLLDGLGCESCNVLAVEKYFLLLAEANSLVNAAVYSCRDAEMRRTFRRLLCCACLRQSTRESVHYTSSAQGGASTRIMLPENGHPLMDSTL

[6] = tested on: human platelets; assay: Measurement of platelet cAMP; details: LPA 0.02–40 µM, 30 s–15 min; iloprost 50 nM, 1 minute
Outline: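 Human platelets from PRP pretreated with acetylsalicylic acid 1 mM and apyrase 0.3 U/mL (15 min, 37°C), washed, resuspended at 400,000/µL in HEPES buffer with glucose and apyrase (pH 7.4). Stirred suspensions were warmed 2 min at 37°C, then exposed to agonist for the set time. cAMP was measured by enzyme immunoassay. Mean ± SD, n=3 donors; Student's test, P 0.05.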

[7] = tested on: washed human platelets; assay: Platelet shape change; details: read-out: Platelets EC50, Table IV, n=4, mean ± SD
Outline: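 Washed human platelets were prepared from aspirin (1 mM)/apyrase-treated PRP and resuspended at 400,000/µL in HEPES buffer (pH 7.4) with glucose and 0.6 U/mL apyrase. Stirred at 1100 rpm and 37°C for 2 min, then given increasing agonist concentrations in methanol or FAF-BSA buffer (lipid:BSA 4:1). Shape change read as the fall in light transmission in an aggregometer. Four donors.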

[8] = read-out: LPA5 transiently transfected RH7777 cells EC50, Table IV, mean ± SD
[9] = 15µM FAF-BSA, 5 min pre-incubation

Sequence of LPA5 (Q9H1C0 whole entry): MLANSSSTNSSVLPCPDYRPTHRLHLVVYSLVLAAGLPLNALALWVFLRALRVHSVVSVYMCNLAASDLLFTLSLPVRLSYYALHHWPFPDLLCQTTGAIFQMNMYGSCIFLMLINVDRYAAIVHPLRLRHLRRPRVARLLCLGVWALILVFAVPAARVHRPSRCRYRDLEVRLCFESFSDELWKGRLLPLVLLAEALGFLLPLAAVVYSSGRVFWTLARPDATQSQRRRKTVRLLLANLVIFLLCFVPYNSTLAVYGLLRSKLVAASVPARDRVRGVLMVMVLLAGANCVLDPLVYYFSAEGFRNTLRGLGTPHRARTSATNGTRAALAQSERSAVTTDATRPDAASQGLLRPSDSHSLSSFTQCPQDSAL

Effect on LPA5 ([1]; Table II): Partial agonist
EC50 ([1]; Table II, LPA5): 0.42 µM
Emax ([1]; Table II, LPA5): 23%
Effect on LPA1 ([2]; Table II): Partial agonist
EC50 ([2]; Table II, LPA1): 0.74 µM
Emax ([2]; Table II, LPA1, relative to LPA 18:1): 63%
Effect on LPA4 [3]: No effect
Effect on LPA3 ([4]; Table II): Partial agonist
EC50 ([4]; Table II, LPA3): 0.73 µM
Emax ([4]; Table II, LPA3, relative to LPA 18:1): 81%
Effect on LPA2 ([5]; Table II): Partial agonist
EC50 ([5]; Table II, LPA2): 11.9 µM
Emax ([5]; Table II, LPA2, relative to LPA 18:1): 46%
Compound: CCCCCCCCCCCCCCCC(=O)N[C@@H](COP(=O)(O)O)C(=O)O [NPSPA, N-palmitoyl-serine phosphoric acid]

EC50 [1, 8]: 0.0041 ± 0.0021 µM
EC50 [7]: 0.0046 ± 0.00098 µM
Compound: CCCCCCCCCCCCCCCCOC[C@@H](O)COP(=O)(O)O [alkyl-LPA 16:0]
Change in platelet cAMP levels [6]: did not affect

EC50 [1, 8]: 0.0699 ± 0.0214 µM
EC50 [7]: 0.0202 ± 0.0175 µM
Compound: CCCCCCCCCCCCCCCCCCOC[C@@H](O)COP(=O)(O)O [alkyl-LPA 18:0]

Continued, compound first:

Compound: CCCCCCCCCCCCCCCC(=O)N[C@@H](Cc1ccc(OP(=O)(O)O)cc1)C(=O)O [NPTPA, N-palmitoyl-tyrosine phosphoric acid]
Effect on LPA5 ([1]; Table II): Partial agonist
Emax ([1]; Table II, LPA5): 72.0%
Effect on LPA1 ([2]; Table II): Antagonist
Ki ([2]; Table II, LPA1, inhibitory binding constant): 0.53 µM
Ki ([2]; read-out: Ki at LPA1, text b35): 0.533 µM
Effect on LPA4 [3]: No effect
Effect on LPA3 ([4]; Table II): No effect
Effect on LPA2 ([5]; Table II): No effect

Compound: CCCCCCCCCCCCCCCC(=O)OC[C@@H](O)COP(=O)(O)O [acyl-LPA 16:0]
Change in platelet cAMP levels [6]: did not affect

Compound: CC#CCC(C)[C@H](O)/C=C/[C@@H]1[C@H]2C/C(=C/CCCC(=O)O)C[C@H]2C[C@H]1O (stereo partly drawn) [iloprost]
Change in platelet cAMP levels [6]: robust increase

Compound: fatty acid free bovine serum albumin [FAF-BSA]
Effect on activation of LPA5 by LPA [1, 9]: did not inhibit
Effect on activation of LPA1 by LPA [2, 9]: did not inhibit
Inhibition of LPA4 activation [3, 9]: 40%
Effect on activation of LPA3 by LPA [4, 9]: did not inhibit
Effect on activation of LPA2 by LPA [5, 9]: did not inhibit
